Data on two molecules can be found in ChEMBL document CHEMBL3745639, “Structure-activity relationships for lipoprotein lipase agonists that lower plasma triglycerides in vivo” (Eur J Med Chem, 2015).

Converted amounts (≈) assume the structure as drawn. The source made the active and inactive calls. Unless noted, the calls are words filed in the database; no cut-off is given here.

Series [1] in a line: Kinetic aqueous solubility of the compound in PBS at pH 7.4 after 2 hrs by LC-MS/MS analysis. It counts as physicochemical. The conditions noted are these: read-out: Kinetic_solubility. The procedure, abridged: (§1)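 Kinetic solubility from a 10 mM DMSO stock diluted 1:100 (1% DMSO, maximum detectable 0.1 mM) into PBS pH 7.4 or HCl-adjusted PBS at about pH 1.2. Incubated at 37 °C for 2 h in sealed glass vials, centrifuged at 10000 x g, 37 °C, 20 min, then LC-MS/MS.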

The target in series [2] is T1, Lipoprotein lipase (Bos taurus) (UniProt P11151).
T1 sequence (whole entry): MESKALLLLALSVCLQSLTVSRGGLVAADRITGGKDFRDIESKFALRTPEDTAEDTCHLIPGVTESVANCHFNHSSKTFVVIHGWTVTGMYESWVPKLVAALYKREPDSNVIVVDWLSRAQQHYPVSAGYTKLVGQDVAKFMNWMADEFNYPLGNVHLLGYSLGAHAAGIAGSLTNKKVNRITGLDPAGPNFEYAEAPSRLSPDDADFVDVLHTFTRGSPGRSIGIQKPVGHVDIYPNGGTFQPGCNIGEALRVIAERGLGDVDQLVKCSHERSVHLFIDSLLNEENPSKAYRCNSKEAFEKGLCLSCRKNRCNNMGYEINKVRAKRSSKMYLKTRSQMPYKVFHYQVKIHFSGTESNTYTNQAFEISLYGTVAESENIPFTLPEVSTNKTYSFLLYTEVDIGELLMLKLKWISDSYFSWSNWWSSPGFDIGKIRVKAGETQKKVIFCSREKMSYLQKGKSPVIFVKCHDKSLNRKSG
The series can be described thus: Induction of bovine LPL stabilization using intralipid as substrate at 3.12 uM preincubated for 10 mins with human recombinant ANGPTL4 followed by substrate addition measured after 45 mins relative to control. The procedure, abridged:
(§2)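 Compound in DMSO in buffer (50 mM potassium phosphate pH 7.4, 0.15 M NaCl, 0.01% Triton X-100), with human ANGPTL4 N-terminal fragment (aa 26-184, 75 nM final) and bovine LPL (15 nM final). Preincubated 10 min at 25 °C with shaking. Stopped after 45 min with 2.5% Triton X-100, and NEFA measured enzymatically. Activity normalised between DMSO+LPL+ANGPTL4 (0%) and DMSO+LPL (100%).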

In series [3] the target is T1, Lipoprotein lipase (Bos taurus). The series can be described thus: Induction of bovine LPL stabilization using intralipid as substrate at 6.25 uM preincubated for 10 mins with human recombinant ANGPTL4 followed by substrate addition measured after 45 mins relative to control. The procedure, abridged:
as §2

Series [4] shares this target. Nature of the series: Induction of bovine LPL stabilization using intralipid as substrate at 12.5 uM preincubated for 10 mins with human recombinant ANGPTL4 followed by substrate addition measured after 45 mins relative to control. Summed up: as §2
Series [5] shares this target. Nature of the series: Induction of bovine LPL stabilization using intralipid as substrate at 25 uM preincubated for 10 mins with human recombinant ANGPTL4 followed by substrate addition measured after 45 mins relative to control. The procedure, abridged: as §2
Series [6] can be described thus: Apparent permeability across apical to basolateral side in human Caco2 cells at 10 uM after 15 to 60 mins. It counts as ADME, cell-based. The conditions noted are these: Caco-2. Summed up: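 Caco-2 monolayers washed with pre-warmed HBSS, then donor solution applied. Transport run with apical pH 6.5 and basolateral pH 7.4. Monolayer integrity checked by TEER and by mannitol permeability. Papp derived from transport rates.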
On the technique in general: Caco-2 cells form a polarised layer with tight junctions and transporters.

Series [7] in a line: Apparent permeability across basolateral to apical side in human Caco2 cells at 10 uM after 15 to 60 mins. The series is classed as ADME, cell-based. As to conditions: Caco-2.
Series [8] can be described thus: Efflux ratio of apparent permeability from basolateral to apical over apical to basolateral side in human Caco2 cells at 10 uM after 15 to 60 mins. It counts as ADME, cell-based. The conditions noted are these: Caco-2.
The nature of series [9]: Fraction unbound in human plasma at 10 uM after 4 hrs by rapid equilibrium dialysis method. It counts as ADME, cell-free. Summed up:
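Rapid equilibrium dialysis of pooled human plasma from two male and two female non-smoking donors. Compound typically 10 μM final, dialysed against isotonic phosphate buffer pH 7.4 at 37 °C for 4 h with rapid rotation. Proteins precipitated with methanol containing warfarin internal standard, then both compartments analysed by LC-MS/MS.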
(In general: In equilibrium dialysis only unbound substance equilibrates across the membrane.)

The nature of series [10]: Stability of the compound in human plasma after 4 hrs at 37 degC by mass spectrometric analysis. The series is classed as ADME, cell-free. The conditions noted are these: read-out: Stability. The procedure, abridged: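 Plasma test solution (pooled human plasma, typically 10 μM compound) held at 37 °C for 4 h, matching the dialysis time. A reference sample was frozen immediately. Proteins precipitated with methanol containing warfarin, then LC-MS/MS. Stability expressed on a relative basis.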

The nature of series [11]: Half life in human liver microsomes at 1 uM. It counts as ADME. The procedure, abridged:
(§3)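 Pooled liver microsomes (0.5 mg/ml) with compound at 1 μM in 0.1 M phosphate buffer pH 7.4. Reaction started with NADPH 1 mM. Sampled at 0, 5, 15 and 40 min in duplicate, quenched with acetonitrile containing warfarin, then LC-MS/MS.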
On the technique in general: Liver microsomes are a subcellular fraction often used to study metabolism.

A short description of series [12]: Intrinsic clearance in human liver microsomes at 1 uM after 5 to 40 mins by LC-MS/MS analysis in presence of NADPH. The conditions noted are these: read-out: CLH. It counts as ADME. Summed up:
as §3

Series [13] can be described thus: Intrinsic clearance in human hepatocytes assessed per 10^6 cells at 1 uM after 10 to 60 mins by LC-MS/MS analysis in presence of NADPH. The series is classed as ADME, cell-based, Hepatocyte. The conditions noted are these: read-out: CLH. The procedure, abridged:
(§4)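 Freshly isolated human hepatocytes (0.5 x 10⁶ cells/ml) in Williams medium E with compound at 1 μM. Reaction started by adding cells. Sampled at 0, 10, 30 and 60 min in duplicate, quenched with acetonitrile containing warfarin, then LC-MS/MS.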

Series [14] can be described thus: Half life in human hepatocytes at 1 uM. It counts as ADME, cell-based, Hepatocyte. The procedure, abridged: as §4
For another series, the system named is Mus musculus. The series can be described thus: Hypolipidemic activity in C57B16/J mouse assessed as reduction in plasma triglyceride level at 10 mg/kg, ip qd administered for 4 days followed by olive oil injection through oral gavage one hour post last dose measured at 180 mins. It counts as functional, organism-based. The procedure, abridged:
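Female C57B16/J mice, 8-9 weeks, about 18 g, n = 8/group. Given 10 mg/kg i.p. once daily for 4 days, 0.5 ml in PBS pH 7.4 with 3% DMSO and 0.2% Triton X-100. Fasted 8 h before the last dose, then 0.2 ml oral olive oil gavage 1 h after it. Tail-vein EDTA plasma taken at baseline and every 60 min to 180 min. TG measured enzymatically, reported as mean ± SD.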

A short description of series [15]: Kinetic aqueous solubility of the compound in PBS at pH 1.2 after 2 hrs by LC-Ms analysis. It counts as physicochemical. The conditions noted are these: read-out: Kinetic_solubility. Summed up: as §1
Series [16] is described as follows: Half life in human plasma after 24 hrs. It counts as ADME, cell-free.
In the next series the target is T2, Lipoprotein lipase (Bos taurus, UniProt P11151).
T2 sequence (P11151 whole entry): T1 sequence (whole entry)
Nature of the series: Induction of bovine LPL stabilization using intralipid as substrate preincubated for 10 mins with human recombinant ANGPTL4 followed by substrate addition measured after 45 mins relative to control. The procedure, abridged:
as §2

Turning to `Cc1ccc(NC(=O)c2cc(-c3cc4cc(C(=O)O)ccc4o3)ccc2N2CCCCC2)cc1`, the solubility kinetic at 2 h in series [1] was < 2 µM; in [15], 7 µM (≈ 3.18 µg/mL). In series [2], the outcome was inactive. For the same molecule, the figures for the Activity in series [3], in series [4] and in series [5] were 49.8%, 76% and 67.9%, respectively. In series [6], the Papp A→B (in general, the apparent permeability from the apical to the basolateral side of a cell layer) at 10 µM amounted to 1.2 ×10⁻⁶ cm/s. Moreover, in [7], the Papp B→A (in general, how fast a substance crosses the layer from the basolateral side) at 10 µM was found to be 1.8 ×10⁻⁶ cm/s. Moreover, the efflux ratio (in general, the permeability from basolateral to apical divided by that in the opposite direction, in the common usage) at 10 µM in series [8] was 1.5. The Fu in series [9] is given as < 0.01%. Moreover, the remaining at 4 h in [10] is 93%. The half-life (usually how long it takes for the measured level to halve) at 1 µM in series [11] is > 1.33 h; in [14], 0.667 h. The microsomal CLint at 1 µM in series [12] was < 17 µL/min/mg. Further, the hepatocyte CLint at 1 µM in series [13] turned out to be 35 µL/min/1e6 cells. The outcome in the series with Mus musculus was Active.
For `Cc1ccc(NC(=O)c2cc(N3C(=O)c4ccc(C(=O)O)cc4C3=O)ccc2N2CCCCC2)cc1`, the solubility kinetic at 2 h in [1] turned out to be 80 µM (≈ 38.7 µg/mL). Moreover, the result (in series [2]; in [3]; with Mus musculus) was inactive. The Activity was found to be 90% in series [4] and 93.8% in series [5]. Further, the half-life in series [16] is 1.5 h. Also, the Papp A→B at 10 µM in series [6] worked out at 12 ×10⁻⁶ cm/s. Further, in [7], the Papp B→A at 10 µM was determined as 31 ×10⁻⁶ cm/s. In addition, in series [8], the efflux ratio at 10 µM was 2.7. For the same molecule, in series [10], the remaining at 4 h was determined as 2%. At Lipoprotein lipase, the EC50 (in general, the concentration at which the effect is half-maximal) stood at 6.6 µM.
